Screens (PubChem)
Mcl1-Bid inh: Mcl-1/Bid interaction inhibition; inhibition, % at 21.7 µM; TR-FRET Mcl-1/Bid-Dy647 peptide binding, 1536-well; AID 1021; Q07820; 220,000 compounds, 0.97% hits;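 active = compounds that cut the binding signal by more than half at the single screening dose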;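 also: His-tagged Mcl-1 with europium anti-His antibody binding Bid BH3 peptide; 0% = Mcl-1 plus peptide wells and 100% = peptide-only wells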
DSG3 Ab inh: blocks pemphigus antibody binding to human desmoglein-3; DSG3-coupled beads, scFv-anti-DSG3-GFP binding, flow cytometry; stronger effect = lower value; binding (percent of control), % at 10 µM; 310,000 compounds, 0.48% hits; AID 588358;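 active = binding more than 3 SD below its plate's average and above zero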
Target sequence (P32926 whole entry, looked up): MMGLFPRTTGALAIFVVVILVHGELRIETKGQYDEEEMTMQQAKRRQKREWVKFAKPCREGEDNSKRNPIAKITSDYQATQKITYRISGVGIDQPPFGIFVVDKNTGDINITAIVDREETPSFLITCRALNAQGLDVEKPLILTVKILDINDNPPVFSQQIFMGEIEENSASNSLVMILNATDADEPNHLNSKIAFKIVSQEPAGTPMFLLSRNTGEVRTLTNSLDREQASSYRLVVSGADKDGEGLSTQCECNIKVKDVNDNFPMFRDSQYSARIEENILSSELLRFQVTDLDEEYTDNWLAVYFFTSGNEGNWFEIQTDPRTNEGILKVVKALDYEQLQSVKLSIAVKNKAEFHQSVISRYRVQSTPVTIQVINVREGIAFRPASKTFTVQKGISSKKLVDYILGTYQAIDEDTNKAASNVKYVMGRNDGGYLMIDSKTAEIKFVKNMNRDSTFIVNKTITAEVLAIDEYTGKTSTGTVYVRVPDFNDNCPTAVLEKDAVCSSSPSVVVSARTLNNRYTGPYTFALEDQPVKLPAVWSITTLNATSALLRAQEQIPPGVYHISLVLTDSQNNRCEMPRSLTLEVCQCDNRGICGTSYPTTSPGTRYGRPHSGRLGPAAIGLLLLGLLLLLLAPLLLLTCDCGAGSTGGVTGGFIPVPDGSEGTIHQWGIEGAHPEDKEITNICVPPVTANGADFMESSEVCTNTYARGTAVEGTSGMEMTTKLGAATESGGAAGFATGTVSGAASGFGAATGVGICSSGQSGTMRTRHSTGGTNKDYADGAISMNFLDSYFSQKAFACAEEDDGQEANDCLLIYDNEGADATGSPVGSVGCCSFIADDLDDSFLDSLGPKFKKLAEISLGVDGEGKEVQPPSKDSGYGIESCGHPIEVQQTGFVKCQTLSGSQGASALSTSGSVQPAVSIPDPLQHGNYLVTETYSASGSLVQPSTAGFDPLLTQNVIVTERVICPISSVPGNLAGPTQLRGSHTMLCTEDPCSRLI
Mcl1 Noxa PPI: disrupts binding of human Mcl-1 to Noxa peptide | TR-FRET Mcl-1/Noxa peptide binding, 2 h | inhibition, % at 21.7 µM | 220,000 compounds, 1.5% hits | AID 1022;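 active = compounds that cut the protein-peptide binding signal by more than 50% relative to plate controls in a single-dose test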;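 also: His-tagged Mcl-1 with rhodamine Noxa BH3 peptide and terbium anti-His antibody; 0% = Mcl-1 plus Noxa peptide wells and 100% = peptide-only wells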
T cell HTS: T cell immune modulation candidate. 2C CD8+ T cell-vesicle binding, flow cytometry; stronger effect = lower value. AID 2052. response (vesicle binding), % at 7 µM. 330,000 compounds, 0.068% hits;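 active = response, share of CD8 T cells binding vesicles, and their 90th percentile fluorescence all below set limits, cut at about 80% in these data, passing the limit was not always enough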;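 also: values below 100% mean blocked vesicle binding to the CD8+ T cells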
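Test system: purified 2C TCR transgenic mouse naive CD8+ T cells. Probe or stimulus: QL9-peptide-loaded Drosophila micro-vesicles bearing Ld, ICAM-1 and B7-1. Incubation: binding step 1.5 h, 37 °C, antibody labelling 20 min, ice. Measured by: flow cytometry of vesicle-bound cells.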
MCL1 BIM primary: disrupts human MCL1 binding to BIM-BH3 peptide. Q07820. GST-MCL1 / FITC-Bim-BH3 fluorescence polarization. inhibition, % at 10.9 µM. 320,000 compounds, 0.68% hits;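 active = inhibition above the mean inhibition of all tested compounds plus 3 SD, set per campaign, cut at about 40% in these data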;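 also: 0% = DMSO wells and 100% = unlabeled Bim-BH3 peptide control; higher means more loss of mP so more displacement of Bim peptide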
Mcl-1 Bim block: inhibitors of Bim-Mcl-1 interaction, human; Bead-based flow cytometry, Bim peptide-Mcl-1 binding; inhibition, % at 10 µM; 190,000 compounds, 0.1% hits; in the data active = inhibition above about 40%;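 also: 0% = no compound tracer wells and 100% = peptide blocker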
Numbers without * were called inactive. An excerpt weighted towards active compounds, which were near 2.3% of everything screened.

What do the screens show for `CN1C(=O)/C(=C2\SC(=S)N(CCCCCC(=O)O)C2=O)c2ccccc21`?
Mcl1-Bid inh: 96*; DSG3 Ab inh: 45*; Mcl1 Noxa PPI: 113*; T cell HTS: 267; MCL1 BIM primary: 4

What do the screens show for `N#C/C(=C\c1ccc(N2CCOCC2)cc1)c1ccccc1`?
Mcl1-Bid inh: -46; DSG3 Ab inh: -133*; Mcl1 Noxa PPI: -2; T cell HTS: 204; MCL1 BIM primary: 2; Mcl-1 Bim block: -1

Results for COc1ccccc1NS(=O)(=O)c1ccc(C(=O)NCCCN2CCOCC2)cc1 ?
DSG3 Ab inh: 104

What do the screens show for `CCOc1cc(/C=C2/SC(=S)NC2=O)ccc1OC(=O)c1ccco1`?
Mcl1-Bid inh: -4; DSG3 Ab inh: 101; Mcl1 Noxa PPI: 57*; T cell HTS: 308; MCL1 BIM primary: 7; Mcl-1 Bim block: -6

Results for COc1ccc(NS(=O)(=O)c2ccc(O)c(NC(=O)c3cc4c(C)nn(-c5ccc(F)cc5)c4s3)c2)cc1 ?
Mcl1-Bid inh: 7; DSG3 Ab inh: 100; Mcl1 Noxa PPI: 65*; T cell HTS: 188; MCL1 BIM primary: -2; Mcl-1 Bim block: 2

How did COc1cc(/C=C(\C#N)c2nc3ccc(C)cc3[nH]2)c([N+](=O)[O-])cc1OC do in these assays?
Mcl1-Bid inh: -6; DSG3 Ab inh: 95; Mcl1 Noxa PPI: 18; T cell HTS: 171; MCL1 BIM primary: -24; Mcl-1 Bim block: -5

How did Cc1cc(C2=NNC(=Nc3ccc(S(=O)(=O)N4CCOCC4)cc3)SC2)c(C)n1C do in these assays?
Mcl1-Bid inh: -42; DSG3 Ab inh: 79; Mcl1 Noxa PPI: 72*; T cell HTS: 580; MCL1 BIM primary: 1

What do the screens show for `CCN(C[C@H]1N[C@@](CC)(C(=O)OC)[C@H]2C(=O)N(C)C(=O)[C@@H]12)S(=O)(=O)c1ccc(OC(F)(F)F)cc1`?
DSG3 Ab inh: 103; T cell HTS: 200

Results for Cc1ccc(-c2nc(N3CCOCC3)sc2C(=O)N2CCCCC2)cc1 ?
Mcl1-Bid inh: 98*; DSG3 Ab inh: 101; Mcl1 Noxa PPI: 13; T cell HTS: 396; MCL1 BIM primary: 5; Mcl-1 Bim block: -3

How did Cc1cc2nc(-c3ccc(NC(=O)C(C)C)cc3)oc2cc1C do in these assays?
Mcl1-Bid inh: 73*; DSG3 Ab inh: 111; Mcl1 Noxa PPI: 6; T cell HTS: 251; MCL1 BIM primary: 2; Mcl-1 Bim block: -1

What do the screens show for `C=CCN(CC=C)C(=S)NC(=O)Cc1cccc2ccccc12`?
Mcl1-Bid inh: -50; DSG3 Ab inh: 102; Mcl1 Noxa PPI: 62*; T cell HTS: 804; MCL1 BIM primary: 12; Mcl-1 Bim block: 0

Results for OCCCNC(=S)Nc1ccc2nc(-c3ccccn3)c(-c3ccccn3)nc2c1 ?
Mcl1-Bid inh: -54; DSG3 Ab inh: 101; Mcl1 Noxa PPI: 13; T cell HTS: 268; MCL1 BIM primary: 43*; Mcl-1 Bim block: 2

Results for CNS(=O)(=O)c1cn(CC(=O)NCc2ccc(N(C)C)cc2)cc1S(=O)(=O)NC ?
DSG3 Ab inh: 100; T cell HTS: 319; MCL1 BIM primary: 2

What do the screens show for `Cc1nnsc1C(=O)NNc1c(Cl)cccc1Cl`?
Mcl1-Bid inh: -4; DSG3 Ab inh: 106; Mcl1 Noxa PPI: 14; T cell HTS: 521; MCL1 BIM primary: 12

What do the screens show for `C=CCOc1cccc(C2C(C(=O)c3cccs3)=C(O)C(=O)N2Cc2cccnc2)c1` (centres undefined)?
Mcl1-Bid inh: -18; DSG3 Ab inh: 87; Mcl1 Noxa PPI: 25; T cell HTS: 752; MCL1 BIM primary: 2; Mcl-1 Bim block: 0

What do the screens show for `CC(=O)c1ccc2c3c(cc(C)c2c1)CCCC3`?
DSG3 Ab inh: 123

How did COc1ccc(N2C(=O)CC(NC34CC5CC(CC(C5)C3)C4)C2=O)c(OC)c1 (centres undefined) do in these assays?
Mcl1-Bid inh: 57*; DSG3 Ab inh: 104; Mcl1 Noxa PPI: 33; T cell HTS: 352; MCL1 BIM primary: 1; Mcl-1 Bim block: 1

Results for CC1(C)OC(=O)N(Cc2ccco2)C1(C)O (centres undefined) ?
Mcl1-Bid inh: 51*; DSG3 Ab inh: 100; Mcl1 Noxa PPI: 7; T cell HTS: 396; MCL1 BIM primary: 0; Mcl-1 Bim block: 1

Results for C[C@@]12C(=O)N(c3cccc(F)c3)C(=O)N1[C@@H]1c3ccccc3OC[C@@H]1[C@H]2c1ccccc1 ?
DSG3 Ab inh: 103; T cell HTS: 190

Results for CC(C)(C)CC(=O)Nc1ccc(S(=O)(=O)NC2=NCCCCC2)cc1 ?
DSG3 Ab inh: 93; T cell HTS: 192

What do the screens show for `CCOC(=O)C1(CC2CCCCO2)CCN(S(=O)(=O)c2ccsc2)CC1` (centres undefined)?
Mcl1-Bid inh: -10; DSG3 Ab inh: 114; Mcl1 Noxa PPI: -2; T cell HTS: 490; MCL1 BIM primary: 10; Mcl-1 Bim block: -4

What do the screens show for `Cc1cccc(-c2cccc(NC(=O)C3CCCN(C(=O)c4csc(C)n4)C3)c2)c1` (centres undefined)?
T cell HTS: 233; MCL1 BIM primary: -2

What do the screens show for `Cc1cccc(N=C2CSC(=O)N2)c1`?
Mcl1-Bid inh: -1; DSG3 Ab inh: 98; Mcl1 Noxa PPI: 3; T cell HTS: 243; MCL1 BIM primary: 6; Mcl-1 Bim block: -24

What do the screens show for `CNC(=O)c1ccc(CN(C)C(=O)c2cccc(S(=O)(=O)N3CCc4ccccc4C3)c2)cc1`?
DSG3 Ab inh: 103

How did S=c1[nH]nc(-c2ccccn2)n1/N=C/c1ccc(Br)s1 do in these assays?
Mcl1-Bid inh: -39; DSG3 Ab inh: 65*; Mcl1 Noxa PPI: 18; T cell HTS: 251; MCL1 BIM primary: -18; Mcl-1 Bim block: -15

What do the screens show for `COc1ccc(C(=O)c2sc3nc(-c4ccccc4)ccc3c2N)cc1OC`?
Mcl1-Bid inh: 59*; DSG3 Ab inh: 98; Mcl1 Noxa PPI: 95*; T cell HTS: 254; MCL1 BIM primary: -37; Mcl-1 Bim block: 15

How did N#C/C(=C/c1ccc(-c2ccc([N+](=O)[O-])cc2)o1)c1nnc(N2CCOCC2)n1-c1ccccc1 do in these assays?
DSG3 Ab inh: 111

How did CC(=O)Nc1sc(N/N=C/c2ccccc2)nc1-c1ccc(C)cc1 do in these assays?
Mcl1-Bid inh: -52; Mcl1 Noxa PPI: 7; T cell HTS: 324; MCL1 BIM primary: 1

Results for O=c1cc(CO)oc(C(Nc2ccccn2)c2cccc(F)c2)c1O (centres undefined) ?
Mcl1-Bid inh: 46; DSG3 Ab inh: 93; Mcl1 Noxa PPI: 52*; T cell HTS: 508; MCL1 BIM primary: 31; Mcl-1 Bim block: 0

How did O=C(CCNC(=O)c1ccc([N+](=O)[O-])cc1)Nc1cc(C(F)(F)F)ccc1N1CCOCC1 do in these assays?
DSG3 Ab inh: 102

Results for CC(SCc1nc2sc3c(c2c(=O)[nH]1)CCCC3)C(=O)Nc1ccccn1 (centres undefined) ?
DSG3 Ab inh: 116; T cell HTS: 264; MCL1 BIM primary: -13
